Bioassay records (PubChem BioAssay)
Most compounds without a hit are left out; they make up all but 2.1% or so of the library.
F508del corr: correctors of CFTR F508del function in bronchial epithelial cells; CFBE cells, YFP halide quenching; stimulated with forskolin plus potentiator P3; % fluorescence drop versus neutral controls; activity (quench increase), % at 7.58 µM; actives 0.36% (n = 350,000); AID 720511;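 active means mean added fluorescence quench of at least 8% versus neutral control, with both replicates also reaching 8%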;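 further: cells transiently co-express mutant CFTR-F508del with the halide-sensitive YFP; corrector assay measuring rescue of mutant channel to the surface after 24 h compound exposure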
SMARCA2 act: increases SMARCA2 function in MMTV reporter cells. MG213 cells, MMTV-luciferase reporter, dexamethasone, overnight. activation, % at 9.1 µM. actives 1% (n = 370,000). AID 652017; in the data active means activation above about 7.8%;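 further: 0% = vehicle wells and 100% = reference activator wells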
MC4R barr agon: human MC4R agonism via beta-arrestin | P32245 | U2OS MC4R beta-arrestin complementation, luminescence; percent of melanotan II response, DMSO zero | activation, % at 8.9 µM | actives 0.98% (n = 360,000);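 active means activation above a per-plate cutoff, the mean activation of sample wells on that plate plus 3 SD, cut at about 8% in these data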
MC4R antag cAMP: antagonists of human melanocortin 4 receptor (MC4R); actives 0.48% (n = 360,000); inhibition, % at 6.5 µM; MC4R-expressing cells, MTII-stimulated cAMP, LANCE TR-FRET; P32245;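 active means inhibition above its plate's cutoff, the mean of tested wells on that plate plus 3 SD, cut at about 29% in these data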;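 further: 0% = Melanotan II alone and 100% = Melanotan II plus saturating MCL0020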
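System: U2OS-MC4R stable cell line; Technique: Eu-cAMP/anti-cAMP TR-FRET, emission 671 nm; Repeats: single well per compound; Also added: Melanotan II; Dosing: one concentration, 6.5 µM nominal; Schedule: 30-min compound, 1-h challenge, 1-h detection, room temperature.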
MC4R barr conf: human MC4R beta-arrestin agonism confirmation; U2OS MC4R beta-arrestin recruitment, luminescence; scaled DMSO 0%, Melanotan II 100%; activation, % at 8.9 µM; shares compounds with MC4R barr agon; actives 31% (n = 2,400);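 active means mean activation across replicates above the hit cutoff set in the earlier primary screen, cut at about 8% in these data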
MOR DOR agonist: activates mu-delta opioid heterodimer, MC4R agonist counter-screen; shares compounds with MC4R barr agon; U2OS PathHunter beta-arrestin, beta-gal luminescence; percent of deltorphin B response, DMSO zero; activation, % at 9.2 µM; actives 5.8% (n = 2,400);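 active means mean activation across replicates exceeds the hit threshold derived in the earlier primary screen, cut at about 18% in these data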;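 further: 100% = deltorphin B at 0.9 µM final and 0% = DMSO alone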
Target sequence (P35372 whole entry, looked up): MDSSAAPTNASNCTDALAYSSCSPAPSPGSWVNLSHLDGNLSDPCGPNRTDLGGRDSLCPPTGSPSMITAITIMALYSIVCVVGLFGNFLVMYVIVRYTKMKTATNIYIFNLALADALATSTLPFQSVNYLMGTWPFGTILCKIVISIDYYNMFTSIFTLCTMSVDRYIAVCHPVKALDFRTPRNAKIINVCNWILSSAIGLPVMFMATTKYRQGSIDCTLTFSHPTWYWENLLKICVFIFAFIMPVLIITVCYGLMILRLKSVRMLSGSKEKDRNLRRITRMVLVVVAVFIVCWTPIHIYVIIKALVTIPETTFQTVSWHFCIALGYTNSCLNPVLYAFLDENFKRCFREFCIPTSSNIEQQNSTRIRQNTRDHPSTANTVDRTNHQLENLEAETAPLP
Target sequence (P41143 whole entry, looked up): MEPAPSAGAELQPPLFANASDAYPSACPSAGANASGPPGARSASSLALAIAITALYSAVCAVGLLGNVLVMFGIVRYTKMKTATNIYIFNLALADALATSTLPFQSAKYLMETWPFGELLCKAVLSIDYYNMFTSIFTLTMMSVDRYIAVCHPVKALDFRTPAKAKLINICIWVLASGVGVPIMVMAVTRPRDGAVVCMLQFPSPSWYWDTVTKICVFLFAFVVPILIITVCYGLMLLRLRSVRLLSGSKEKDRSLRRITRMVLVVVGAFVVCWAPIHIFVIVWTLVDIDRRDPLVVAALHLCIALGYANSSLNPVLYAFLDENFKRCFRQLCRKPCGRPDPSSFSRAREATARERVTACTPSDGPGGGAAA
An asterisk follows results filed as active.

`CCOC(=O)c1[nH]c(C)c(C(=O)OCCOc2cccc(C)c2)c1C` gave SMARCA2 act -1, MC4R barr agon 12*, MC4R antag cAMP -1, MC4R barr conf 8.5* and MOR DOR agonist 6.
COC(=O)c1c(NC(C)=O)sc2c1CCCCC2 was read as SMARCA2 act -4, MC4R barr agon 0 and MC4R antag cAMP 3.
For OC(CNCCc1ccc(Cl)cc1)COCc1ccco1 (configuration not stated) the results were SMARCA2 act 1, MC4R barr agon 2 and MC4R antag cAMP 17.
CCN(CC)CCCOc1nc(C)nc2c1oc1ccccc12 was read as SMARCA2 act -3, MC4R barr agon -1 and MC4R antag cAMP 5.
CCCNC(=O)N1C[C@H](C)[C@H](OC)CN(C)C(=O)c2ccc(NC(C)=O)cc2OC[C@@H]1C was read as F508del corr -1.
Screening Cc1cc(C)n(-c2nc3ccccc3nc2Nc2ccc3[nH]c(=O)[nH]c3c2)n1 returned SMARCA2 act 6, MC4R barr agon 19*, MC4R antag cAMP 3, MC4R barr conf 9.6* and MOR DOR agonist 2.
`COc1ccccc1CNCc1ccc2c(c1)OCO2` gave F508del corr -1, SMARCA2 act -5, MC4R barr agon -1 and MC4R antag cAMP -3.
For O=C(/C=C/c1cccc(F)c1)OCC(=O)N1CCc2ccccc21 the results were F508del corr 0, SMARCA2 act -5, MC4R barr agon 28*, MC4R antag cAMP 8, MC4R barr conf 0 and MOR DOR agonist 3.
Screening CCC(=O)Nc1ccc(NC(=O)c2ccco2)c(OC)c1 returned SMARCA2 act 2, MC4R barr agon -1 and MC4R antag cAMP 8.
Screening COc1cc(C(=O)Nc2nnc(Cc3ccccc3)s2)cc(OC)c1OC returned F508del corr 2, SMARCA2 act -2, MC4R barr agon -2 and MC4R antag cAMP -2.
Screening CC1(C(=O)OCC(=O)Nc2ccc(C(N)=O)cc2)CC1(Cl)Cl (configuration not stated) returned F508del corr 0, SMARCA2 act -3, MC4R barr agon 0 and MC4R antag cAMP 18.
For COc1ccc(F)cc1-c1cc(NC=O)c2ncc(-c3cc(OC)c(OC)c(OC)c3)n2c1 the results were F508del corr 5, SMARCA2 act -1, MC4R barr agon 3 and MC4R antag cAMP -61.
Screening CCOc1ccc(/C=N/OCC(=O)Nc2ccc(OCc3ccccc3)cc2)cc1OC returned F508del corr -1, SMARCA2 act 1, MC4R barr agon 13*, MC4R antag cAMP 12, MC4R barr conf 8.2* and MOR DOR agonist 2.
For Cc1ccc(C2=NN3C(C2)c2ccccc2OC32C(=O)Nc3ccccc32)cc1 (configuration not stated) the results were SMARCA2 act 0, MC4R barr agon 10*, MC4R antag cAMP 5, MC4R barr conf 9.1* and MOR DOR agonist 20*.
CC1CC(C)CN(C(=S)Nc2ccc(SC(F)F)cc2)C1 (configuration not stated) was read as SMARCA2 act 0, MC4R barr agon 24*, MC4R antag cAMP 12, MC4R barr conf 5 and MOR DOR agonist 11.
For COc1ccc2c3c(n(C)c2c1)[C@@H](CO)N(C(=O)NC(C)C)CC31CN(CC2CCCC2)C1 the results were F508del corr 2.
`Cn1c(=N)n(CC(=O)c2ccc(Br)s2)c2ccccc21` gave SMARCA2 act 5, MC4R barr agon 2 and MC4R antag cAMP -5.
O=C(NCc1ccccc1)N1CCN(c2ccc(Cl)c(Cl)c2)CC1 was read as SMARCA2 act -1, MC4R barr agon 22*, MC4R antag cAMP 2, MC4R barr conf 1 and MOR DOR agonist 5.
Screening CCC(C)Sc1ccc(-c2nc3ccc(C)cn3c2NCc2ccccc2)cc1 (configuration not stated) returned F508del corr 2, SMARCA2 act 6, MC4R barr agon 12*, MC4R antag cAMP 10, MC4R barr conf 5 and MOR DOR agonist 8.
Screening COc1ccc(/C(C)=N/NC(=O)c2nnn(-c3nonc3N)c2CN(C)c2ccccc2)cc1 returned F508del corr -1, SMARCA2 act -3, MC4R barr agon 13*, MC4R antag cAMP -8, MC4R barr conf 3 and MOR DOR agonist 8.
For O=C1CN(C(=O)COC(=O)/C=C/c2ccc(OC(F)F)cc2)c2ccccc2N1 the results were SMARCA2 act -5, MC4R barr agon 11*, MC4R antag cAMP -5, MC4R barr conf -1 and MOR DOR agonist 3.
For O=C(N[C@@H]1CC[C@@H](CCNC(=O)C2CCC2)O[C@@H]1CO)c1ccccn1 the results were F508del corr 0.
For CCCCn1c(=O)c(CCC(=O)OCC(=O)Nc2ccc(F)c(Cl)c2)nc2ccccc21 the results were SMARCA2 act 0, MC4R barr agon 10*, MC4R antag cAMP 9, MC4R barr conf 6 and MOR DOR agonist 4.
Screening COc1ccc(C(=S)N2CCOCC2)cc1OS(=O)(=O)c1ccccc1[N+](=O)[O-] returned F508del corr 2, SMARCA2 act 1, MC4R barr agon 1 and MC4R antag cAMP -4.
`C[C@H](CO)N1C[C@H](C)[C@@H](CN(C)C)OCc2cn(nn2)CCCC1=O` gave F508del corr 0.
Screening Cc1cc(Nc2ccc(F)c(F)c2)nc(-c2ccccc2O)n1 returned F508del corr 7, SMARCA2 act 2, MC4R barr agon 14*, MC4R antag cAMP 4, MC4R barr conf 4 and MOR DOR agonist 5.
For CO[C@H]1CN(C)C(=O)c2cc(NC(=O)NC3CCCC3)ccc2OC[C@@H](C)NC[C@@H]1C the results were F508del corr 2.
`Cc1ccc(-c2nc(C=Nc3cccc(C)c3)c(O)o2)cc1` gave F508del corr 3, SMARCA2 act 0, MC4R barr agon 14*, MC4R antag cAMP -2, MC4R barr conf 7 and MOR DOR agonist 1.
Cc1ccc(-c2cc(NC=O)c3ncc(-c4cccc(C(=O)N(C)C)c4)n3c2)cc1 was read as F508del corr -1, SMARCA2 act 0, MC4R barr agon 4 and MC4R antag cAMP -13.
For COc1ccc(/C=C/C(=O)Nc2sc(Cc3ccccc3)c(C)c2C(N)=O)cc1 the results were SMARCA2 act 0, MC4R barr agon 25*, MC4R antag cAMP -6, MC4R barr conf 16* and MOR DOR agonist 8.
COc1ccc(CN(C)C[C@H]2OCCCC[C@@H](C)Oc3ccc(NC(=O)Nc4ccc(OC)cc4)cc3C(=O)N([C@H](C)CO)C[C@H]2C)cc1 was read as F508del corr -1.
